pIC50: −log10 of the molar value. The source made the active and inactive calls. No cut-off for these calls is given here.
Key:
[1] = tested on: Jurkat; assay: Cell cycle arrest in human Jurkat E6-1 cells assessed as accumulation at G0/G1 phase at 12 uM after 24 hrs by FACS flow cytometry; type: functional
Summary of the method: (§1)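 Jurkat E6 cells cultured in RPMI 1640 with 10% FBS at 37 °C, 5% CO2. Compounds serially diluted in medium, starting 50% above the M21 IC50. 4.0 × 10^5 cells were exposed for 24 h. Cells were washed with PBS, chicken red blood cells added as internal standard, and fixed in ice-cold EtOH. After 1 h on ice in PBS with 1 μg/mL DAPI, phase distribution was read by flow cytometry. DMSO-treated cells served as control.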

[2] = tested on: M21; assay: Induction of DNA damage response in human M21 cells assessed as phosphorylation of H2AX into gammaH2AX at IC50 after 24 hrs by DAPI staining-based immunofluorescence assay; type: functional, cell-based
Summary of the method: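 M21 cells (1 × 10^5) on fibronectin-coated coverslips, grown 24 h, then exposed to agent for 24 h at 37 °C; 0.5% DMSO control. Fixed with 3.7% formaldehyde and permeabilized with 0.1% saponin/3% BSA. Probed with mouse anti-H2AX pS139 antibody for 2 h at room temperature. Nuclei counterstained with DAPI; nuclear γH2AX foci viewed by epifluorescence microscopy.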

[3] = tested on: M21; assay: Cytotoxicity against human M21 cells after 48 hrs by SRB assay; type: functional, cell-based; details: M21, 48 h
Summary of the method: (§2)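 NCI sulforhodamine B protocol. Cells were grown in high-glucose DMEM with 5% FBS and seeded per well at 4 × 10^3 (HT-29), 3.5 × 10^3 (M21) or 3 × 10^3 (MCF-7), then allowed 24 h to attach. Serial dilutions from 200 μM to 780 nM final were applied in DMSO <0.5% for 48 h. Cells were fixed with cold TCA (10% final) and stained with SRB, with absorbance read at 530–568 nm. Growth inhibition was computed against day-0 plates, giving the 50% inhibitory concentration. At least two experiments in triplicate, CV <10%.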

[4] = tested on: HT-29; assay: Cytotoxicity against human HT-29 cells after 48 hrs by SRB assay; type: functional, cell-based; details: HT-29, 48 h; summary of the method: as §2
[5] = tested on: Jurkat; assay: Cell cycle arrest in human Jurkat E6-1 cells assessed as accumulation at G2/M phase at 12 uM after 24 hrs by FACS flow cytometry; type: functional; summary of the method: as §1
[6] = tested on: Jurkat; assay: Cell cycle arrest in human Jurkat E6-1 cells assessed as accumulation at S phase at 12 uM after 24 hrs by FACS flow cytometry; type: functional
Summary of the method: (§3)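 Jurkat E6 cells grown in RPMI 1640 with 10% FBS at 37 °C, 5% CO2. Compounds were serially diluted in medium starting 50% above the M21 IC50. 4.0 × 10^5 cells were exposed for 24 h, then washed and spiked with chicken red blood cells as internal standard. Cells were fixed in ice-cold ethanol, stained with 1 μg/mL DAPI on ice for 1 h, and phase distribution was read by flow cytometry. The control was 0.5% DMSO.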

[7] = tested on: Jurkat; assay: Cell cycle arrest in human Jurkat E6-1 cells assessed as accumulation at S phase at 16 uM after 24 hrs by FACS flow cytometry; type: functional; summary of the method: as §3
[8] = tested on: MCF7; assay: Cytotoxicity against human MCF7 cells after 48 hrs by SRB assay; type: functional, cell-based; details: MCF7, 48 h; summary of the method: as §2
[9] = tested on: Jurkat; assay: Cell cycle arrest in human Jurkat E6-1 cells assessed as accumulation at G0/G1 phase at 16 uM after 24 hrs by FACS flow cytometry; type: functional; summary of the method: as §1
[10] = tested on: Jurkat; assay: Cell cycle arrest in human Jurkat E6-1 cells assessed as accumulation at G2/M phase at 16 uM after 24 hrs by FACS flow cytometry; type: functional; summary of the method: as §1
[11] = tested on: Jurkat; assay: Cell cycle arrest in human Jurkat E6-1 cells assessed as accumulation at G0/G1 phase at 26 uM after 24 hrs by FACS flow cytometry; type: functional; summary of the method: as §1
[12] = tested on: Jurkat; assay: Cell cycle arrest in human Jurkat E6-1 cells assessed as accumulation at G2/M phase at 26 uM after 24 hrs by FACS flow cytometry; type: functional; summary of the method: as §3
[13] = tested on: Jurkat; assay: Cell cycle arrest in human Jurkat E6-1 cells assessed as accumulation at S phase at 26 uM after 24 hrs by FACS flow cytometry; type: functional
Summary of the method: (§4)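 Jurkat E6 T-lymphoblasts in RPMI 1640 with 10% FBS, 37 °C, 5% CO2. […] Chicken red blood cells were added as internal standard. Cells were fixed in ice-cold EtOH and stained with 1 μg/mL DAPI on ice for 1 h before flow cytometry of phase distribution. Vehicle control was 0.5% DMSO.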

[14] = tested on: Jurkat; assay: Cell cycle arrest in human Jurkat E6-1 cells assessed as accumulation at G2/M phase at 48 uM after 24 hrs by FACS flow cytometry; type: functional; summary of the method: as §3
[15] = tested on: Jurkat; assay: Cell cycle arrest in human Jurkat E6-1 cells assessed as accumulation at G0/G1 phase at 48 uM after 24 hrs by FACS flow cytometry; type: functional; summary of the method: as §1
[16] = tested on: Jurkat; assay: Cell cycle arrest in human Jurkat E6-1 cells assessed as accumulation at S phase at 48 uM after 24 hrs by FACS flow cytometry; type: functional; summary of the method: as §4
[17] = tested on: Jurkat; assay: Cell cycle arrest in human Jurkat E6-1 cells assessed as accumulation at G2/M phase at 15 uM after 24 hrs by FACS flow cytometry; type: functional; summary of the method: as §1
[18] = tested on: HT-1080; assay: Antitumor activity against human HT1080 cells xenografted in chicken chorioallantoic membrane assessed as inhibition of tumor growth at 30 ug per egg, iv administered on day 11 measured on day 17 by CAM assay; type: functional
Summary of the method: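 HT-1080 fibrosarcoma cells (3.5 × 105/egg) were applied onto freshly exposed CAM of fertilized chicken eggs. On day 11, drug from a DMSO stock was diluted in Cremophor EL/99% ethanol/PBS (1/1/14 v/v) and 100 μL was injected into a vein under the CAM. Groups of 10–12 eggs were kept to day 17, embryos were euthanized at 4 °C for ≥4 h, and tumor wet weight was recorded.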

[19] = tested on: Jurkat; assay: Cell cycle arrest in human Jurkat E6-1 cells assessed as accumulation at S phase at 15 uM after 24 hrs by FACS flow cytometry; type: functional; summary of the method: as §3
[20] = Toxicity in fertilized chicken embryo assessed as mortality rate at 30 ug per egg, iv administered on day 11 measured on day 17 by CAM assay; type: organism-based, Gallus gallus; details: in vivo, read-out: Activity
Summary of the method: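 Fertilized chicken eggs grafted on the CAM with HT-1080 cells (3.5 × 105/egg) received a 100 μL intravenous injection under the CAM on day 11. The drug was diluted in Cremophor EL/99% ethanol/PBS (1/1/14 v/v). Groups held 10–12 eggs and were incubated until day 17, when dead embryos and signs of toxicity were counted per group.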

[21] = tested on: Jurkat; assay: Cell cycle arrest in human Jurkat E6-1 cells assessed as accumulation at G0/G1 phase at 15 uM after 24 hrs by FACS flow cytometry; type: functional; summary of the method: as §1
[22] = tested on: Jurkat; assay: Cell cycle arrest in human Jurkat E6-1 cells assessed as accumulation at G2/M phase at 8.3 uM after 24 hrs by FACS flow cytometry; type: functional; summary of the method: as §3
[23] = tested on: Jurkat; assay: Cell cycle arrest in human Jurkat E6-1 cells assessed as accumulation at S phase at 8.3 uM after 24 hrs by FACS flow cytometry; type: functional; summary of the method: as §4
[24] = tested on: Jurkat; assay: Cell cycle arrest in human Jurkat E6-1 cells assessed as accumulation at G0/G1 phase at 8.3 uM after 24 hrs by FACS flow cytometry; type: functional; summary of the method: as §1
[25] = tested on: Jurkat; assay: Cell cycle arrest in human Jurkat E6-1 cells assessed as accumulation at G0/G1 phase at 22 uM after 24 hrs by FACS flow cytometry; type: functional; summary of the method: as §1
[26] = tested on: Jurkat; assay: Cell cycle arrest in human Jurkat E6-1 cells assessed as accumulation at G2/M phase at 22 uM after 24 hrs by FACS flow cytometry; type: functional; summary of the method: as §3
[27] = tested on: Jurkat; assay: Cell cycle arrest in human Jurkat E6-1 cells assessed as accumulation at S phase at 22 uM after 24 hrs by FACS flow cytometry; type: functional; summary of the method: as §3

With `CCNC(=O)Nc1cccc(S(=O)(=O)Oc2ccccc2CC)c1` the Activity [1] was 26%, the Activity [2] was “Active” and the pIC50 [3] was 4.52. For the same compound, the pIC50 [4] was 4.48, the Activity [5] was 11% and the Activity [6] was 63%.

`CCc1ccccc1NS(=O)(=O)c1ccc(NC(=O)NCCCl)cc1` gave an Activity [7] of 43%, a pIC50 [8] of 4.48 and a pIC50 [3] of 4.17. The pIC50 [4] was 4.40, the Activity [9] was 41% and the Activity [10] was 16%.

Compound `CCCc1ccccc1NS(=O)(=O)c1cccc(NC(=O)NCCCCl)c1` has an Activity [11] of 44%, a pIC50 [8] of 4.74 and an Activity [12] of 13%. The pIC50 [3] was 4.64, the pIC50 [4] was 4.82 and the Activity [13] was 43%.

For `Cc1ccccc1NS(=O)(=O)c1ccc(NC(=O)NCCCl)cc1`, the Activity [14] was 20%, the Activity [15] was 45% and the pIC50 [3] was 4.20. The pIC50 [4] was 4.26 and the Activity [16] was 35%.

For `CCc1ccccc1OS(=O)(=O)c1ccc(NC(=O)NCCCCl)cc1`, the Activity [17] was 11%, the TGI [18] was 68% and the Activity [2] was “Active”. It also gave an Activity [19] of 63%, a pIC50 [3] of 4.82 and a mortality at 6 days [20] of 0%. The Activity [21] was 26%.

`Cc1ccccc1OS(=O)(=O)c1ccc(NC(=O)NCCCCl)cc1` showed a pIC50 [8] of 4.57, an Activity [22] of 10% and an Activity [23] of 70%. For the same compound, the Activity [2] was “Active”, the pIC50 [3] was 4.60 and the Activity [24] was 20%.

Compound `CCCc1ccccc1NS(=O)(=O)c1ccc(NC(=O)NCCCCl)cc1` has an Activity [25] of 36%, a pIC50 [8] of 4.46 and an Activity [26] of 23%. It also gave a pIC50 [3] of 4.42, a pIC50 [4] of 4.59 and an Activity [27] of 41%.
